Measurements from different studies.
Lines come from different studies, so protocols differ.
Effect on: cell growth or viability

The CC50 of C[C@H](NC(=O)[C@]1(Cc2ccccc2)CCN1C(=O)OCc1ccccc1)C(=O)NC(C)(C)C is reported as > 100 µM (HEL; 72 h).
For O=c1[nH]c(=O)c2ncn(CCOCP(=O)(O)O)c2[nH]1, the CC50 was 111 µM (HEL; 72 h).
The CC50 of Cc1nc2ccc(Cl)cn2c1C(=O)N1CCN(CCn2cc(C3CC3)nn2)CC1 is reported as > 100 µM (HeLa; resazurin).
O=c1[nH]c(=O)c2ncn(C[C@@H](CO)OCP(=O)(O)O)c2[nH]1 has a CC50 of > 300 µM (HEL; 72 h).
CCOP(=O)(OCC)[C@@H]1C[C@H](n2cc(Cn3ccc(=O)[nH]c3=O)nn2)ON1C (racemic) gave a CC50 of > 100 µM (HEL; 72 h).
Cc1ccn2c(C(=O)N3CCN(Cc4cn(-c5ccccc5Cl)nn4)CC3)c(C)nc2c1 gave a CC50 of > 100 µM (HeLa; resazurin).
COc1ccc(S(=O)(=O)ON=C2C=C(C)C(=O)C(C)=C2)cc1 has a CC50 of > 30 µM (HPAC).
The CC50 of CCOP(=O)(OCC)[C@@H]1C[C@@H](n2cc(Cn3cnc4c(N)ncnc43)nn2)ON1C (racemic) is reported as > 100 µM (HEL; 72 h).
Cc1nc2ccc(Cl)cn2c1C(=O)N1CCN(Cc2cn(-c3ccc(F)cc3)nn2)CC1 gave a CC50 of > 100 µM (HeLa; resazurin).
Nc1nc(O)c2ncn(COC(CO)CO)c2n1 has a CC50 of 63 µM (HEL; 72 h).
For CCOP(=O)(OCC)[C@@H]1C[C@H](n2cc(Cn3cc(C)c(=O)[nH]c3=O)nn2)ON1C (racemic), the CC50 was > 100 µM (HEL; 72 h).
